Among the data in ChEMBL document CHEMBL1143448, “1,8-Naphthyridin-4-one derivatives as new ligands of A2A adenosine receptors” (Bioorg Med Chem Lett, 2005) are Ki values, retold here.

In experiment [1] the target is T1, Adenosine receptor A1 (Homo sapiens, UniProt P30542).
T1 sequence (P30542 whole entry): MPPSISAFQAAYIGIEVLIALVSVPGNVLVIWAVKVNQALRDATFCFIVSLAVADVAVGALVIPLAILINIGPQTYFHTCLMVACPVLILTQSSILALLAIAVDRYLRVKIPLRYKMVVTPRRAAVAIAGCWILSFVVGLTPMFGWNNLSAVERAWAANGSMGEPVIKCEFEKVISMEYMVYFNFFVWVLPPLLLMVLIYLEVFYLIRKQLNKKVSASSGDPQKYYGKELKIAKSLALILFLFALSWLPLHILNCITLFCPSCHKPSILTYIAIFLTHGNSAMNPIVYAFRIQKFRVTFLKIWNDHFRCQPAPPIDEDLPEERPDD
Nature of the experiment: Inhibition of [3H]CHA binding to adenosine A1 receptor of human brain cortical membrane. Put shortly:
(§1)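 A1 affinity was taken from displacement of specific [3H]N6-cyclohexyladenosine ([3H]CHA, agonist radioligand) binding in bovine or human cortical membranes. Values are given as Ki in nM ± error.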

Experiment [2] deals with T2, Adenosine receptor A1 (Bos taurus, UniProt P28190).
T2 sequence (P28190 whole entry): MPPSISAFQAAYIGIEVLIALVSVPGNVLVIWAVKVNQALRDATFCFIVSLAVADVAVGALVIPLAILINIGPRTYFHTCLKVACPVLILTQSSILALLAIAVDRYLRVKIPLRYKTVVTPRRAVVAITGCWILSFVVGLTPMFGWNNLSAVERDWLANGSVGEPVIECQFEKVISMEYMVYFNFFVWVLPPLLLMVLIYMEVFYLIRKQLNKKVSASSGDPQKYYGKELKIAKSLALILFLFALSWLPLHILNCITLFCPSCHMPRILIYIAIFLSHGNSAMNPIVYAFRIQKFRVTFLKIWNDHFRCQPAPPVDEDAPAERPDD
Nature of the experiment: Inhibition of [3H]CHA binding to adenosine A1 receptor of bovine brain cortical membrane. Put shortly:
as §1

In experiment [3] the target is Adenosine receptor A2a (Bos taurus). Nature of the experiment: Inhibition of [3H]CGS-21680 binding to adenosine A2a receptor of bovine striatal membrane.
The next experiment deals with Adenosine receptor A2a (Homo sapiens, UniProt P29274). Nature of the experiment: Inhibition of [3H]CGS-21680 binding to adenosine A2a receptor of human striatal membrane. Put shortly:
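Competition binding to striatal membranes from bovine or human brain, measuring displacement of the specific binding of the tritiated agonist [3H]CGS21680 (2-[[p-(2-carboxyethyl)phenyl]ethyl]amino-5'-N-ethylcarboxamidoadenosine). Affinity reported as Ki (nM) ± error.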

Chain of Adenosine receptor A2a (P29274 whole entry): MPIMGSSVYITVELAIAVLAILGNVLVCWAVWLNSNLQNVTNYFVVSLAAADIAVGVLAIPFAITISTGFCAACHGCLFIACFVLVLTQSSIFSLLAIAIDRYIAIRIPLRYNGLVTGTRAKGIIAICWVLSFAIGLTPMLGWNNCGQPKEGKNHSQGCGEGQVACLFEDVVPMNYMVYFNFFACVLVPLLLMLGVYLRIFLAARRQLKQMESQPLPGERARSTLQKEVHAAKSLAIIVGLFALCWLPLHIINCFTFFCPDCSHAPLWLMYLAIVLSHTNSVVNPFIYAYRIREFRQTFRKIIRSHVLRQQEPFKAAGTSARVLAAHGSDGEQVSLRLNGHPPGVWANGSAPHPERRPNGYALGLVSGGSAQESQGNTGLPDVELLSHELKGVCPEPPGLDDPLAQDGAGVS

Take `Cc1ccc2c(O)c(Cc3ccccc3Cl)cnc2n1`: the Ki turned out to be 4.16 µM on Adenosine receptor A1 [1] and 8.73 µM on Adenosine receptor A1 [2].

In turn, `CCOC(=O)c1cnc2nc(C)ccc2c1O` gave a Ki at Adenosine receptor A1 [2] of more than 10 µM.

On Adenosine receptor A1 [2], `Cc1ccc2c(S)c(Cc3ccccc3)cnc2n1` gave a Ki of 6.33 µM.

Turning to `O=C(NCc1ccccc1)c1cnc2nc(Cl)ccc2c1O`, the inhibition constant (Ki) on Adenosine receptor A1 [2] is 0.586 µM; in experiment [3], 0.067 µM.

`O=C(NCc1ccccc1)c1cnc2nc(N(CCO)CCO)ccc2c1O`: the Ki (on Adenosine receptor A1 [2]; in experiment [3]) was more than 10 µM each time.

As to `Cc1ccc2c(O)c(C(=O)NCCc3ccccc3)cnc2n1`, the Ki on Adenosine receptor A2a was found to be 0.15 µM; at Adenosine receptor A1 [1], 0.73 µM; on Adenosine receptor A1 [2], 0.68 µM; in experiment [3], 0.14 µM.

Take `Cc1ccc2c(O)c(C(=O)NCc3ccco3)cnc2n1`: the values for the Ki on Adenosine receptor A1 [1] and at Adenosine receptor A1 [2] were 0.3 µM and 1.35 µM, respectively.

For `Cc1ccc2c(Cl)c(Cc3ccccc3)cnc2n1`, the Ki at Adenosine receptor A1 [1] and at Adenosine receptor A1 [2] was more than 10 µM each time.

For `Cc1ccc2c(O)c(C(=O)NN3CCOCC3)cnc2n1`, the Ki on Adenosine receptor A2a was more than 10 µM; at Adenosine receptor A1 [1], more than 10 µM; on Adenosine receptor A1 [2] it was more than 10 µM; in experiment [3] it was 8.66 µM.

In the case of `Cc1ccc2c(O)c(Cc3ccccc3)cnc2n1`, the Ki is 3.33 µM at Adenosine receptor A2a, 4.18 µM on Adenosine receptor A1 [1], more than 10 µM on Adenosine receptor A1 [2] and more than 10 µM in experiment [3].

Consider `O=C(NCc1ccccc1)c1cnc2nc(NCc3ccccc3)ccc2c1O`, for which the Ki on Adenosine receptor A1 [2] was 0.677 µM; in experiment [3], more than 10 µM.

Turning to `Nc1ccc2c(O)c(C(=O)NCc3ccccc3)cnc2n1`, the inhibition constant (Ki) on Adenosine receptor A1 [1] was 0.63 µM; at Adenosine receptor A1 [2] it was 0.97 µM.

On to `O=C(NCc1ccccc1)c1cnc2nc(NC3CCCCC3)ccc2c1O`, for which the inhibition constant Ki at Adenosine receptor A1 [2] was more than 10 µM.

Turning to `Cc1ccc2c(O)c(CC(=O)NC3CCCCC3)cnc2n1`, the inhibition constant Ki on Adenosine receptor A1 [1] and on Adenosine receptor A1 [2] was more than 10 µM each time.

As for `Cc1ccc2c(O)c(C(=O)NCc3ccc(N)cc3)cnc2n1`, the values for the Ki (at Adenosine receptor A1 [2]; in experiment [3]) were 2.86 µM and 0.146 µM, respectively.

For `Cc1ccc2c(O)c(C(=O)NCc3ccc(NC(=O)c4ccccc4)cc3)cnc2n1`, the Ki came to 7.59 µM at Adenosine receptor A1 [2] and 0.588 µM in experiment [3].

With `O=C(NCc1ccccc1)c1cnc2ncccc2c1O`, the Ki worked out at 2.75 µM at Adenosine receptor A1 [2] and 1.17 µM in experiment [3].

As to `Cc1ccc2c(O)c(C(=O)NN3CCN(C)CC3)cnc2n1`, the Ki on Adenosine receptor A1 [1] and at Adenosine receptor A1 [2] was more than 10 µM throughout.

`Cc1ccc2c(O)c(C(=O)NCc3ccc(F)cc3)cnc2n1`: the Ki at Adenosine receptor A1 [1] was 1.65 µM; at Adenosine receptor A1 [2], 1.77 µM.

In the case of `Cc1ccc2c(O)c(C(=O)NCc3ccc([N+](=O)[O-])cc3)cnc2n1`, the Ki at Adenosine receptor A1 [2] came out at 1.63 µM; in experiment [3], 0.099 µM.

For the molecule `COc1ccc(CNC(=O)c2cnc3nc(C)ccc3c2O)cc1`, the inhibition constant (Ki) is 2.41 µM at Adenosine receptor A2a, 4.37 µM on Adenosine receptor A1 [1], more than 10 µM at Adenosine receptor A1 [2] and 0.74 µM in experiment [3].

In the case of `Cc1ccc2c(O)c(C(=O)NC3CCC(C)CC3)cnc2n1` (configuration not stated), the Ki at Adenosine receptor A2a was determined as 0.36 µM; at Adenosine receptor A1 [1], 5.6 µM; on Adenosine receptor A1 [2], 6 µM; in experiment [3], 0.39 µM.

Turning to `CC(=O)Nc1ccc2c(O)c(C(=O)NCc3ccccc3)cnc2n1`, the Ki on Adenosine receptor A1 [2] was more than 10 µM; in experiment [3] it was 6.78 µM.

Take `Cc1ccc2c(NN)c(Cc3ccccc3)cnc2n1`: the Ki on Adenosine receptor A2a is more than 10 µM; at Adenosine receptor A1 [1] it was more than 10 µM; on Adenosine receptor A1 [2] it was 0.22 µM; in experiment [3], 0.72 µM.

With `O=C(NCc1ccccc1)c1cnc2nc(Br)ccc2c1O`, the Ki at Adenosine receptor A1 [2] stood at 5.32 µM.

Regarding `Cc1ccc2c(O)c(C(=O)NC3CCCCC3)cnc2n1`, the Ki on Adenosine receptor A1 [1] and on Adenosine receptor A1 [2] was more than 10 µM in each case.

Regarding `Cc1ccc2c(O)c(C(=O)NCc3ccc(Cl)cc3)cnc2n1`, the figures for the Ki at Adenosine receptor A1 [1] and on Adenosine receptor A1 [2] were 1.63 µM and 1.74 µM, respectively.

Turning to `Cc1ccc2c(N=[N+]=[N-])c(Cc3ccccc3)cnc2n1`, the inhibitory constant (Ki) at Adenosine receptor A2a was 5.36 µM; on Adenosine receptor A1 [1], more than 10 µM; at Adenosine receptor A1 [2] it was 3.34 µM; in experiment [3], 3.36 µM.

As for `Cc1ccc(CNC(=O)c2cnc3nc(C)ccc3c2O)cc1`, the Ki at Adenosine receptor A1 [1] worked out at 1.58 µM.

Take `Cc1ccc2c(O)c(C(=O)NCCC(C)C)cnc2n1`: the Ki on Adenosine receptor A2a is 0.64 µM; on Adenosine receptor A1 [1], more than 10 µM; on Adenosine receptor A1 [2], more than 10 µM; in experiment [3] it was 1.43 µM.

For `Nc1ccc2c(O)c(C(=O)NCc3ccc(Cl)cc3)cnc2n1`, the inhibition constant (Ki) at Adenosine receptor A2a turned out to be 0.5 µM; at Adenosine receptor A1 [1] it was 6.24 µM; on Adenosine receptor A1 [2], 4.49 µM; in experiment [3], 0.54 µM.

Take `CN(C)c1ccc2c(O)c(C(=O)NCc3ccccc3)cnc2n1`: the Ki turned out to be 0.122 µM at Adenosine receptor A1 [2] and 0.057 µM in experiment [3].

Take `Cc1ccc2c(NC3CCCCC3)c(Cc3ccccc3)cnc2n1`: the Ki at Adenosine receptor A1 [1] and at Adenosine receptor A1 [2] was more than 10 µM each time.

On to `Cc1ccc2c(O)c(C(=O)NCc3ccccc3)cnc2n1`, for which the values for the Ki on Adenosine receptor A1 [1] and on Adenosine receptor A1 [2] were 0.63 µM and 0.28 µM, respectively.

In the case of `CC(=O)N(C(C)=O)c1ccc(CNC(=O)c2cnc3nc(C)ccc3c2O)cc1`, the Ki at Adenosine receptor A1 [2] was more than 10 µM.

Consider `Cc1ccc2c(O)c(CC(=O)NCc3ccccc3)cnc2n1`, for which the Ki is 0.87 µM at Adenosine receptor A2a, more than 10 µM on Adenosine receptor A1 [1], more than 10 µM at Adenosine receptor A1 [2] and more than 10 µM in experiment [3].

As for `Cc1ccc2c(O)c(C(=O)NC(C)c3ccccc3)cnc2n1` (configuration not stated), the inhibition constant Ki on Adenosine receptor A1 [1] was 0.717 µM; at Adenosine receptor A1 [2], 0.418 µM.

Take `O=C(NCc1ccccc1)c1cnc2nc(NCCc3ccccc3)ccc2c1O`: the Ki on Adenosine receptor A1 [2] is 0.977 µM.

As for `O=C(NCc1ccccc1)c1cnc2[nH]c(=O)ccc2c1O`, the Ki on Adenosine receptor A1 [2] is more than 10 µM.

Turning to `Cc1ccc2c(O)c(C(=O)OCc3ccccc3)cnc2n1`, the Ki (at Adenosine receptor A1 [2]; in experiment [3]) was more than 10 µM throughout.
